Biological target: Apelin receptor (Homo sapiens) (UniProt P35414)
Assay: apelin receptor activation by small molecules – cell-based, CHO-K1 AGTRL-1, PathHunter luminescence, set 3, SAR follow-up (AID 492985)
Details: CHO-K1 APJ beta-arrestin PathHunter
In short: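 Assay system: CHO-K1 AGTRL-1 (APJ) PathHunter β-arrestin cell line. Dosing: compound dose-response series with DMSO equalised across wells. Incubation: compound exposure 90 min at 25 °C, detection reagent 60 min. Signal: luminescence from β-gal fragment complementation upon β-arrestin recruitment. Controls: apelin-13 reference wells, 30 nM as dispensed.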

Sequence of Apelin receptor (Homo sapiens) (P35414 whole entry, looked up): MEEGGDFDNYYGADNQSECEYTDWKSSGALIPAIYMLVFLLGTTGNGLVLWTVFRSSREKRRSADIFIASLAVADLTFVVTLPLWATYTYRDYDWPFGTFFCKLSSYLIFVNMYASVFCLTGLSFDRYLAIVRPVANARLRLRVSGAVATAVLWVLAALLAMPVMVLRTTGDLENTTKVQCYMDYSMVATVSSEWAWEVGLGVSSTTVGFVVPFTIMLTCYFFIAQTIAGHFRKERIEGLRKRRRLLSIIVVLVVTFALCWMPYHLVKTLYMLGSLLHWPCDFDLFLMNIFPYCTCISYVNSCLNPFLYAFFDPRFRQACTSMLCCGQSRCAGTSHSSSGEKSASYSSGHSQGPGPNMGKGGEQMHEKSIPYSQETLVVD

Row | Structure (SMILES) | EC50
1 | CC1=CC(=O)C(C(C)C)=C/C1=N/OS(=O)(=O)c1ccc(C(C)C)cc1 | 5.56 µM
2 | CC1=CC(=O)C(C(C)C)=C/C1=N/OS(=O)(=O)c1ccc(F)cc1 | 7.15 µM
3 | CC1=CC(=O)C(C(C)C)=C/C1=N/OS(=O)(=O)c1ccc(C#N)cc1 | 3.52 µM

— PubChem BioAssay AID492985 (Sanford-Burnham Center for Chemical Genomics, 2010)
